From PMC6831891 (Molecular Therapy. Nucleic Acids, 2019)

Tests used:
[1] = test system: S. pyogenes strain 591 (M49); experiment: G. mellonella infection model; assay type: in vivo, Galleria mellonella
Method in brief: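 Wax moth larvae (150–200 mg) injected into the hemocoel, between the last two pro-leg pairs, with 1–3 × 10^6 CFU/larva. Inoculum was grown overnight in THY, washed twice and resuspended in 0.9% NaCl. Test compound (4 nmol/larva) injected 30 min post-infection; 0.9% NaCl served as mock. Survival recorded daily over 7 days.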

[2] = test system: S. pyogenes M49 strain 591; experiment: Bacterial kill assay; assay type: cell-based, Streptococcus pyogenes; conditions: for Reduction of CFU per milliliter: concentration range 1 to 10 μM, n = 3; for Reduction of CFU per milliliter / Clearance six hours following treatment / Reduction of bacterial counts by scPNA / Reduction of bacterial counts by scPNAs in kill assay: 6 h; for Clearance six hours following treatment: 5 μM or 10 μM; for log CFU reduction: six hours following treatment; for Reduction of bacterial counts by scPNA: 10 μM scPNA, n = 5; for Reduction of bacterial counts by scPNAs in kill assay: up to 5 μM scPNA
Method in brief: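 S. pyogenes overnight cultures diluted in PBS/BHI (7/2) to about 2 × 10^5 CFU/mL. Test compound added to 1–10 μM final, with water as mock. Incubated 6 h at 37°C while rotating at 7 rpm. Dilutions plated on THY agar, and CFU counted after overnight growth at 37°C under 5% CO2/20% O2. Initial screen used two biological replicates; later experiments used at least three.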

[3] = test system: S. pyogenes M1 strain AP1; experiment: Bacterial kill assay, strain AP1; assay type: cell-based, Streptococcus pyogenes; conditions: 6 h (data not shown; Figure 3B cited)
Method in brief: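 Overnight THY cultures (37°C, 5% CO2/20% O2) diluted in PBS/BHI (7/2) to about 2 × 10^5 CFU/mL. About 10^5 CFU were exposed to CPP-PNA conjugates at 1–10 μM final, with 5 μM used in the isolate comparison; water was the mock. Incubation 6 h at 37°C, rotating at 7 rpm. Viable counts came from plating dilutions on THY agar, compared with the untreated control.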

gyrA mRNA = assay type: cell-based, Streptococcus pyogenes; conditions: 2 μM CPP-PNA, 6 h, 10^7 CFU/mL in THY; normalised to 5S RNA gene, 2^-ΔΔct; n = 3

C[C@H]1COc2c(N3CCN(C)CC3)c(F)cc3c(=O)c(C(=O)O)cn1c23 [levofloxacin, reference compound]
Survival of infected larvae ([1]; 1 μg levofloxacin alone, untreated infected larvae 20%, n = 30 larvae per group): 46%

Dansyl-G-C-ELALE LALEALEAALELA [ELA-anti-gyrA PNA]
Reduction of CFU per milliliter [2]: no reduction

KKKKKKKK [K8-anti-gyrA PNA]
Clearance six hours following treatment [2]: no clearance was achieved
log CFU reduction ([2]; 5 μM): three
log CFU reduction ([2]; 10 μM): four
Antimicrobial effect in AP1 [3]: did not show any antimicrobial effect
gyrA mRNA level relative to mock-treated bacteria (gyrA mRNA): 60%

KKKKKKKK [K8-anti-gyrA scPNA]
Reduction of bacterial counts by scPNA [2]: significant reduction
Reduction of bacterial counts by scPNAs in kill assay [2]: did not lead to the reduction of bacterial counts

LLIILRRRIRKQAHAHSK [mVE-cadherin-anti-gyrA PNA]
Reduction of CFU per milliliter [2]: no reduction

RQIKIWFQNRRMKWKK [Ant-anti-gyrA PNA]
Reduction of CFU per milliliter [2]: no reduction

RXRRXRRXRRXRXB [(RXR)4XB-anti-gyrA PNA]
Clearance six hours following treatment [2]: no clearance was achieved
log CFU reduction ([2]; 5 μM): three
log CFU reduction ([2]; 10 μM): four
gyrA mRNA level relative to mock-treated bacteria (gyrA mRNA): 56%
Effect on larvae survival relative to the other active conjugates ([1]; 4 nmol/larva, 7 days): lower compared with the other conjugates

RXRRXRRXRRXRXB [(RXR)4XB-anti-gyrA scPNA]
Reduction of bacterial counts by scPNA [2]: significant reduction
Reduction of bacterial counts by scPNAs in kill assay [2]: did not lead to the reduction of bacterial counts
